The list is not random: actives were taken first. Their share in the collection is about 1.7%.
IDE cell activ: human IDE activators in live cells, primary screen, fluorescence polarization, HEK cells, FAbeta-B substrate; FAbeta-B cleavage; 0% vehicle, 100% cell-free pure enzyme wells; 0.073% of 340,000 active; activation, % at 5.96 µM; Insulin-degrading enzyme (Homo sapiens), P14735;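 active = activation above the mean of all tested compounds plus 3 SD, set per screening campaign, cut at about 17% in these data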
IDE inh: human IDE inhibitors in live cells, primary screen, fluorescence polarization, HEK cells, FAbetaB substrate; Insulin-degrading enzyme (Homo sapiens), P14735; FAbetaB cleavage; inhibition, % at 5.59 µM; 0.41% of 320,000 active; AID 434962, 2010;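 active = percent inhibition above the average of all tested compounds plus 3 SD, set per screening campaign, cut at about 16% in these data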;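 also: IDE supplied by intact live HEK cells; FP after avidin binding of uncleaved biotin substrate so inhibition keeps polarization high; 0% = DMSO wells and 100% = 60 µM reference IDE inhibitor Ii1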
TPT1 inh: Candida albicans TPT1 enzyme inhibitors, primary screen, biochemical, fluorescence polarization; AID 1962, 2009; tRNA 2'-phosphotransferase TPT1 (Candida albicans SC5314); 0.81% of 300,000 active; recombinant caTPT1, FP RNA substrate dephosphorylation; inhibition, % at 5 µM;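 active = inhibition above the mean of all tested compounds plus 3 SD, set per screening campaign, cut at about 24% in these data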;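 also: plate controls were DMSO alone for no effect and ferristatin control at 100 nM for full effect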
HNF4A DNA FP: change in binding of human HNF4A to DNA, primary screen, biochemical, fluorescence polarization, FITC-DNA | Hepatocyte nuclear factor 4-alpha (Homo sapiens), P41235 | 1 h | activity change, % at 10 µM | 0.3% of 360,000 active | AID 1224865, 2016; in the data active = activity change above about 30%, passing the limit was not always enough
CSN deneddyl inh: inhibitors of CSN-mediated cullin deneddylation, primary screen, biochemical, fluorescence polarization, uHTS | COP9 signalosome complex subunit 5 (Homo sapiens), Q92905 | Purified CSN, SCF-Nedd8-OG deneddylation | inhibition, % at 12.5 µM | 0.38% of 360,000 active;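 active = pattern-corrected inhibition above about 35%, with an unprinted fluorescence ratio check between 0.5 and 1.5, limit read from the data, passing the limit was not always enough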;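 also: 0% = enzyme with substrate and 100% = substrate without enzyme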
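Material: purified human Csn5 enzyme expressed in HEK293T cells / Medium: Tris buffer pH 7.5, NaCl, DTT, Tween-20, trehalose, ovalbumin / Compound dosing: 12.5 µM single point / Schedule: 90 min incubation of compound, enzyme and substrate at room temperature / Signal: fluorescence polarization of the substrate / Control set: no-enzyme wells high, enzyme-with-substrate wells low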
Tb MetRS inh: T. brucei MetRS inhibitors, primary screen, biochemical, luminescence; purified T. brucei MetRS, ATP depletion, Kinase-Glo luminescence; 0.4% of 360,000 active; inhibition, % at 11.9 µM; methionyl-tRNA synthetase (Trypanosoma brucei brucei); AID 624268, 2012;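 active = inhibition above a per-plate cutoff of the control wells' mean inhibition plus 3 SD, cut at about 5.5% in these data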;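 also: 0% = DMSO wells median and 100% = median of wells with control inhibitor compound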
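Material: parasite MetRS enzyme / Replication: singlicate, one well per compound / Signal: luminescence of leftover ATP / Schedule: 2 h aminoacylation at 25 °C after 15 min preincubation / Medium: HEPES-MgCl2-KCl buffer plus DTT, spermine, BSA, pyrophosphatase / Doses: 11.9 µM single point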
Numbers without * were called inactive; nt = not tested or not shown; + = active, no number.

SMILES	IDE cell activ	IDE inh	TPT1 inh	HNF4A DNA FP	CSN deneddyl inh	Tb MetRS inh
Cn1nc(SCc2ccccc2)c(=O)[nH]c1=O	nt	nt	nt	2	1	1
CN(C)c1ccc2nc3ccc(=[N+](C)C)cc-3sc2c1	0	-2	3	1	2	-1
O=c1c2ccccc2nc2c3ccccc3c(NCCN3CCOCC3)nn12	nt	-2	0	nt	nt	nt
CC(=O)c1cc(C#N)c(N2CCOCC2)nc1C	2	-2	-2	0	-18	0
C=CCn1c(NS(=O)(=O)c2ccccc2)c(S(=O)(=O)c2ccc(C)cc2)c2nc3ccccc3nc21	2	7	3	5	1	-1
O=c1/c(=C\c2ccc(O)cc2)sc2nc(-c3ccccc3)c(-c3ccccc3)n12	9	2	15	52*	13	0
CCOc1cc(/C=N/Nc2cc(C)nc(-n3nc(C)cc3C)n2)ccc1O	22*	0	-1	-3	4	-1
COC(=O)CN1C(=S)N(c2ccc(OC)cc2)C(=O)/C1=C/c1ccc(OC)cc1	2	-2	-1	5	5	-1
O=c1[nH]c(N2CCCCC2)nc2ncn(Cc3ccccc3)c12	8	3	6	-2	-1	1
COc1cccc(-n2c(SCC(=O)N3CCc4ccccc43)nnc2-c2c[nH]c3ccccc23)c1	3	1	1	-2	0	0
CCOC(=O)Cc1csc(SCC(=O)Nc2sc3c(c2C(N)=O)CCC3)n1	-4	-3	18	-15	37*	-1
Oc1ccccc1-c1cc(-c2ccco2)[nH]n1	-4	-2	1	4	23	-1
O=C(/C=C/c1cn(CC(O)CN2CCCCC2)c2ccccc12)c1ccccc1 (stereo not given)	0	nt	nt	2	11	-1
Cc1ccc(C2CC(=O)C=C(Nc3ccc(Cl)cc3)C2)cc1 (stereo not given)	3	13	-5	35*	3	1
CCCCn1c(N)c(N(CC(C)C)C(=O)COC(=O)C2(c3ccccc3)CC2)c(=O)[nH]c1=O	3	-1	3	-1	-8	0
COc1cc2sc3ccc(C#Cc4ccccn4)cc3c(=O)c2cc1OC	5	-1	3	175	54*	0
COc1ccccc1NC(=O)c1coc(=O)c(Br)c1	nt	0	0	-6	8	0
CCOc1cccc2cc(-c3nnc(NCc4ccc5c(c4)OCO5)s3)c(=O)oc12	3	-3	4	52*	46*	0
O=C(/C=C/c1ccco1)Nc1ccc(-c2nc3ccccc3[nH]2)cc1	-2	8	-1	66*	5	1
Nc1cc(-c2ccccc2)nn1S(=O)(=O)c1ccc(Br)cc1	0	-2	1	2	+	0
CN(C)c1ccc(/C=C/c2cccc[n+]2[O-])cc1	nt	2	8	17	-2	-1
Cc1cc(C(=O)COC(=O)c2cc(Cl)c(O)c(Cl)c2)c(C)n1C	2	4	nt	-23	42*	0
CC1=[N+](C)N(c2ccccc2)C(=O)C1N=Cc1ccccc1Cl (stereo not given)	3	-4	-1	-2	-7	-1
COC(=O)C1=C(C)N(Cc2ccccc2)C(=NCc2cccc(C(F)(F)F)c2)N[C@H]1c1cccc(F)c1	24*	-2	-1	3	-2	0
CCCCn1c(N)c(S(=O)(=O)c2ccc(C)cc2)c2nc3ccccc3nc21	6	-5	-2	5	39*	2
SMILES	IDE cell activ	IDE inh	TPT1 inh	HNF4A DNA FP	CSN deneddyl inh	Tb MetRS inh
CCOC(=O)/C(N=Nc1c(C)n(C)n(-c2ccccc2)c1=O)=C(/O)c1ccccc1	11	3	-1	1	-11	-1
Cc1nc(CS(=O)c2ccc(Cl)cc2)cc(NCc2ccc(Cl)cc2Cl)n1 (stereo not given)	2	0	4	0	52*	3
CC(C)c1ccc(NC(=O)CSc2n[nH]c(=O)n2-c2cccnc2)cc1	5	3	-1	1	-3	0
O=C(CCOc1ccccc1)NCC(c1ccco1)N1CCCCC1 (stereo not given)	6	1	2	51*	-5	0
CCCCN1CCN=C1N(C)C	4	5	0	-5	-3	0
O=C(Nc1ncccn1)c1ccc([N+](=O)[O-])o1	3	-3	6	78*	64*	-1
Cc1ccc(C)c(NC(=S)Nc2cccc3cnccc23)c1	0	-3	0	1	36*	1
O=C(O)C(=O)/C(=C\c1ccccc1)c1ccc2ccccc2n1	-4	3	30*	2	2	0
CCOC(=O)COc1cc(=O)n(CC)c2ccccc12	2	7	-5	-1	108*	0
CC1(C(=O)Nc2ccc3c(c2)OCCO3)CCN1C(=O)c1ccco1 (stereo not given)	nt	nt	nt	-2	-1	0
COc1ccccc1-n1nnnc1SCC(=O)Nc1ccc(C)c(N)c1	1	4	-92	2	-2	0
COc1ccc(NC(=O)CC2C(=O)N(C)C(=S)N2Cc2cccs2)cc1 (stereo not given)	-2	-4	2	-1	3	0
CCN=C1SC(C(=O)Nc2ccc(Cl)c(Cl)c2)CC(=O)N1CC (stereo not given)	6	-6	3	-1	79*	0
Cc1ccc(/C=c2\sc3nc(-c4cccs4)nn3c2=O)o1	0	-3	9	1	44*	0
CN(C)c1ccc([C@@H]2[C@@H]([N+](=O)[O-])[C@H]3C=Cc4ccccc4N3[C@H]2C(=O)c2ccc(Cl)cc2)cc1	-15	7	82*	30	24	0
O=[N+]([O-])c1ccc(C=CC=Cc2ccccc2)cc1	nt	nt	nt	26	36*	0
Oc1ccc(C=Nc2ccc(N3CCOCC3)cc2)c(O)c1	3	5	0	2	10	0
O=C(O)CCCN1C(=O)/C(=C\c2ccccc2OCc2ccccc2)SC1=S	6	7	-2	51*	4	0
CCCCCN(C(=O)CCC(=O)OCC(=O)N(C)c1ccccc1)c1c(N)n(CCCC)c(=O)[nH]c1=O	2	0	0	-5	-2	0
Cc1ccc2sc(N(CCCN(C)C)C(=O)c3ccc(Br)s3)nc2c1C	18*	2	-2	3	-1	0

Screening results as filed in PubChem BioAssay.
